Source: ChEMBL document CHEMBL1127419, “A comparative molecular field analysis model for 6-arylpyrrolo[2,1-d] [1,5]benzothiazepines binding selectively to the mitochondrial benzodiazepine receptor” (J Med Chem, 1994)

Key:
[1] = target: T1, Translocator protein (Rattus norvegicus, UniProt P16257); assay: (§1) Displacement of [3H]-PK 11195 from rat peripheral (mitochondrial) benzodiazepine receptor
In short: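 Male CD rat (~150 g) cerebral cortex membranes washed in 50 mM phosphate-buffered saline, pH 7.4. 10 mg wet tissue incubated 120 min at 4 °C with 1 nM [3H]PK 11195 and 8–12 drug concentrations. Nonspecific binding defined with 1 μM PK 11195. Filtration, scintillation counting. IC50 by nonlinear curve fitting; triplicate points.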

[2] = target: T1, Translocator protein; assay: as §1; remark: listed apart in the source

T1 sequence (P16257 whole entry, looked up): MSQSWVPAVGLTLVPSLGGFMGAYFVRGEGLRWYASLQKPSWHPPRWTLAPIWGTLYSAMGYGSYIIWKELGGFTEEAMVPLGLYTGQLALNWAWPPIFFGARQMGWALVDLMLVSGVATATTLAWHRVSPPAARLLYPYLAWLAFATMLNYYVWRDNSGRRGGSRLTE

Structure (SMILES)	IC50 [1] [nM]	IC50 [2] [nM]
COc1ccc(C2C(=O)c3cccn3-c3ccccc3[S+]2[O-])cc1 (stereo not given)	22900	
CC(=O)OC1=C(c2ccccc2)Sc2cc(C)ccc2-n2cccc21	112	112
COc1ccc(C2=C(OC(=O)N(C)C)c3cccn3-c3cc(Cl)ccc3S2)cc1	166	
CC(=O)OC1=C(c2ccccc2)Sc2ccccc2-n2cccc21	19.5	
COc1ccc(C2=C(OC(C)=O)c3cccn3-c3ccccc3S2(=O)=O)cc1	631	
COc1ccc(C2=C(OC(C)=O)c3cccn3-c3cccc(Cl)c3S2)cc1	20.4	
CN(C)C(=O)OC1=C(c2ccccc2)Sc2ccccc2-n2cccc21	9.12	
CC(=O)OC1=C(c2ccc(Cl)cc2)Sc2ccccc2-n2cccc21	30.2	30
CC(=O)OC1=C(c2ccccc2)Sc2ccc(C)cc2-n2cccc21	676	675
COc1ccc(C2=C(OC(=O)c3cc(OC)c(OC)c(OC)c3)c3cccn3-c3cc(Cl)ccc3S2)cc1	100000	
COc1ccc(C2=C(OC(=O)c3cc(OC)c(OC)c(OC)c3)c3cccn3-c3cc(C(F)(F)F)ccc3S2)cc1	100000	
CN(C)C(=O)OC1=C(c2ccccc2)Sc2c(Cl)cccc2-n2cccc21	3.98	4
COc1ccc(C2=C(OC(=O)N(C)C)c3cccn3-c3cc(C(F)(F)F)ccc3S2)cc1	295	

More lines, main results first:

IC50 [1] [nM]	Structure (SMILES)	IC50 [2] [nM]
7.59	CC(=O)OC1=C(c2ccccc2)Sc2c(Cl)cccc2-n2cccc21	
27.5	CCCC(=O)OC1=C(c2ccc(OC)cc2)Sc2ccccc2-n2cccc21	
100000	COc1ccc(C2=C(OC(=O)c3cccnc3)c3cccn3-c3ccccc3S2)cc1	
100000	COc1ccc(C2=C(OC(=O)c3cc(OC)c(OC)c(OC)c3)c3cccn3-c3ccccc3S2)cc1	
21.4	CCCC(=O)OC1=C(c2ccccc2)Sc2ccccc2-n2cccc21	
29.5	CCC(=O)OC1=C(c2ccc(OC)cc2)Sc2ccccc2-n2cccc21	
30.9	CN(C)C(=O)OC1=C(c2ccccc2F)Sc2ccccc2-n2cccc21	31
66.1	CCC(=O)OC1=C(c2ccccc2)Sc2ccccc2-n2cccc21	
57.5	CS(=O)(=O)OC1=C(c2ccccc2)Sc2ccccc2-n2cccc21	
38	CC(=O)OC1=C(c2ccccc2F)Sc2ccccc2-n2cccc21	38
23.4	CCCCCC(=O)OC1=C(c2ccccc2)Sc2ccccc2-n2cccc21	
100000	COc1ccc(C2=C(OC(=O)c3ccncc3)c3cccn3-c3ccccc3S2)cc1	
28.2	CC(=O)OC1=C(c2ccc(F)cc2)Sc2ccccc2-n2cccc21	28
9.12	COc1ccc(C2=C(OC(=O)N(C)C)c3cccn3-c3ccccc3S2)cc1	
100000	O=C1c2cccn2-c2ccccc2S(=O)(=O)C1c1ccccc1 (stereo not given)	
